Bioassay records deposited in PubChem BioAssay by several laboratories.
Only some compounds are listed: those with a hit (about 4.8% of all), similar ones and a draw of the others.
PAFAH1B3 FP inh: inhibitors of human PAFAH1B3. Q15102. recombinant PAFAH1B3, FP-rhodamine probe, fluorescence polarization. inhibition, % at 3.39 µM. 0.28% of 340,000 active;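 active = inhibition above the screen-wide average of all tested compounds plus 3 SD, cut at about 25% in these data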;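 note: 0% = enzyme with DMSO only and 100% = wells lacking PAFAH1B3 protein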
GRIN3A LBD mod: modulators (binders) of human NR3A ligand-binding domain | NR3A LBD differential scanning fluorimetry, Tm shift; 0% = protein alone, 100% = glycine-bound protein | Tm shift relative to glycine control, % at 25 µM | 2.5% of 340,000 active;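 active = melting temperature shift of at least 10% of the positive control shift, at one fixed dose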
PAFAH2 FP inh: inhibitors of human PAFAH2; Q99487; recombinant PAFAH2, FP-rhodamine activity probe, fluorescence polarization; inhibition, % at 3.39 µM; 0.99% of 340,000 active;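 active = inhibition above the mean over all tested compounds plus 3 SD, cut at about 30% in these data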;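 note: inhibitors block probe labeling of enzyme so polarization drops; 0% = enzyme with DMSO and 100% = wells lacking PAFAH2 protein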
PAFAH1B2 FP inh: PAFAH1B2 (human) inhibition; 1.2% of 340,000 active; inhibition, % at 3.39 µM; P68402; AID 492953; recombinant PAFAH1B2, FP-rhodamine activity probe, fluorescence polarization;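 active = inhibition above the mean of all tested compounds plus 3 SD, cut at about 24% in these data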;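 note: 0% = enzyme with DMSO and 100% = wells lacking PAFAH1B2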
Target sequence (P68402 whole entry, looked up): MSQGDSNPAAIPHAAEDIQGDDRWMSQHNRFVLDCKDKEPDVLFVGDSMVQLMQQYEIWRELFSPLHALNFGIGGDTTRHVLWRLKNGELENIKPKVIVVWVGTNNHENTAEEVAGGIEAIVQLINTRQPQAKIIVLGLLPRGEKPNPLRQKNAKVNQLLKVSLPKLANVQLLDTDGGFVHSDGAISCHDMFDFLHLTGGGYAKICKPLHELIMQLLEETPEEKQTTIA
pPAFAH inh: pPAFAH (human) enzyme inhibition; Q13093; recombinant pPAFAH, FP-rhodamine probe fluorescence polarization; inhibition, % at 3.39 µM; 1.5% of 330,000 active; AID 463082;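 active = inhibition above the mean inhibition across the screen plus 3 SD, cut at about 25% in these data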;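 note: inhibitors block binding of the rhodamine activity-based probe so polarization drops; 0% = enzyme with DMSO and 100% = wells lacking pPAFAH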
Target sequence (Q13093 whole entry, looked up): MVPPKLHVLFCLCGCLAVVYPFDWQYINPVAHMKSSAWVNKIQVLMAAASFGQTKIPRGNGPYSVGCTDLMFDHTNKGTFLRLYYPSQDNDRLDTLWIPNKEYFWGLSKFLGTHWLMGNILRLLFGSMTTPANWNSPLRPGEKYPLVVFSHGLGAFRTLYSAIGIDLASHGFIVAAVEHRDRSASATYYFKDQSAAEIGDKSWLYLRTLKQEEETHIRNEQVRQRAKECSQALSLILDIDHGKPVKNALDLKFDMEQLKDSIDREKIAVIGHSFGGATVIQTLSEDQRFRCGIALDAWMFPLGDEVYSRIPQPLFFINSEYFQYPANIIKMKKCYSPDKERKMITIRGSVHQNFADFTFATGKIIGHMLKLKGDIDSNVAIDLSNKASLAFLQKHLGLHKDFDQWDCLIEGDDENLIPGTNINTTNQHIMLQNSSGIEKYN
UCH37 inh: blocks the human deubiquitinase UCH37; AID 588478; Q9Y5K5; purified proteasome/UCH37, Ub-AMC cleavage fluorescence; inhibition, % (test concentration not listed); 0.33% of 330,000 active;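 active = mean inhibition over replicate wells above about 20%, limit read from the data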;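 note: 0% = compound-free wells with enzyme and 100% = wells lacking proteasome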
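System: Proteasome-associated human UCH37 deubiquitinase; Input: 0.15 nM proteasome in added enzyme buffer; Also added: Ub-AMC substrate from 1 µM stock; Incubation: 30 min compound-proteasome preincubation then 25 min substrate reaction, room temperature; Detection: fluorescence, ex 355 nm, em 460 nm; Read-out: % inhibition of Ub-AMC cleavage fluorescence; Benchmarks: no-proteasome and no-compound wells.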
* hit, by the source's call.

Results for CC(C)c1ccc(N(C)C(=O)Cc2c(C(=O)O)n(C)c3ccccc23)cc1 ?
PAFAH1B3 FP inh: 13; GRIN3A LBD mod: 3; PAFAH2 FP inh: -6; PAFAH1B2 FP inh: 6; pPAFAH inh: 5; UCH37 inh: 4

Results for Brc1ccccc1C=NNc1ccc2ccccc2n1 ?
UCH37 inh: 2

Results for CC(=O)n1cc(/C=N/NC(=O)c2ccc(Cl)cc2)c2ccccc21 ?
PAFAH1B3 FP inh: 6; GRIN3A LBD mod: 15*; PAFAH2 FP inh: 0; PAFAH1B2 FP inh: 1; pPAFAH inh: -1

What do the screens show for `CCn1cc(Br)c(C(=O)Nc2ccc(F)c(Cl)c2)n1`?
PAFAH1B3 FP inh: -8; GRIN3A LBD mod: 15*; PAFAH2 FP inh: -4; PAFAH1B2 FP inh: 3; pPAFAH inh: 1; UCH37 inh: 2

What do the screens show for `CCOc1cc(C(=O)NCC(=O)NN=Cc2sccc2C)cc(OCC)c1OCC`?
UCH37 inh: 2

How did Cc1cccc(NC(=O)CCCCCN2C(=O)[C@@H]3Cc4ccccc4CN3C2=O)c1 do in these assays?
PAFAH1B3 FP inh: 3; GRIN3A LBD mod: -1; PAFAH2 FP inh: 12; PAFAH1B2 FP inh: 5; pPAFAH inh: 5; UCH37 inh: 1

How did CC(=NNc1ccccn1)c1ccc(C(C)C)cc1 do in these assays?
UCH37 inh: 3

What do the screens show for `O=C(NN=Cc1cccnc1)C1c2ccccc2Oc2ccccc21`?
UCH37 inh: 3

How did O=C(Oc1ccc(Cl)cc1)N1CCOCC1 do in these assays?
PAFAH1B3 FP inh: 10; GRIN3A LBD mod: -2; PAFAH2 FP inh: 11; PAFAH1B2 FP inh: 1; pPAFAH inh: 8; UCH37 inh: 5

What do the screens show for `CCCc1cc(-c2[nH]ncc2-c2ccc3c(c2)OCCCO3)c(O)cc1O`?
PAFAH1B3 FP inh: 13; GRIN3A LBD mod: 12*; PAFAH2 FP inh: 3; PAFAH1B2 FP inh: 4; pPAFAH inh: 9; UCH37 inh: 4

What do the screens show for `O=C(N/N=C/c1cc([N+](=O)[O-])ccc1O)Nc1ccccc1`?
PAFAH1B3 FP inh: 3; GRIN3A LBD mod: 3; PAFAH2 FP inh: 3; PAFAH1B2 FP inh: 32*; pPAFAH inh: 13

What do the screens show for `C=C(C)c1nc2cc(OC)c(OC)cc2c(=O)o1`?
PAFAH1B3 FP inh: 18; GRIN3A LBD mod: 0; PAFAH2 FP inh: 11; PAFAH1B2 FP inh: 5; pPAFAH inh: 0; UCH37 inh: 1

Results for COc1ccc(-[n+]2c(C)cc(/C=C3\Sc4ccccc4N3C)cc2C)cc1 ?
PAFAH1B3 FP inh: -3; GRIN3A LBD mod: -4; PAFAH2 FP inh: 2; PAFAH1B2 FP inh: 0; pPAFAH inh: 1; UCH37 inh: 24*

How did CCN1C(=O)C(=c2sc3nc(=O)c(Cc4ccccc4)nn3c2=O)c2ccccc21 do in these assays?
UCH37 inh: 4

How did CCOc1ccc(/C=N/NC(=O)c2nnn(-c3nonc3N)c2CN2CCC(C)CC2)cc1 do in these assays?
PAFAH1B3 FP inh: 3; GRIN3A LBD mod: 11*; PAFAH2 FP inh: 0; PAFAH1B2 FP inh: 3; pPAFAH inh: -3

How did COc1ccc(C=NNc2cc(C)nc3c(C)cccc23)cc1 do in these assays?
UCH37 inh: -34

What do the screens show for `Cc1ccc(-c2nc(-c3nccc4ccccc34)oc2-c2ccccc2)cc1`?
PAFAH1B3 FP inh: 4; GRIN3A LBD mod: 11*; PAFAH2 FP inh: -13; PAFAH1B2 FP inh: -5; pPAFAH inh: 3

How did Cc1cc(C)nc(N=C(N)N2CCCCC2)n1 do in these assays?
UCH37 inh: 6

What do the screens show for `O=C(NN/C(=N/S(=O)(=O)c1ccc(Cl)cc1)c1ccccc1)c1ccc(O)cc1`?
PAFAH1B3 FP inh: 0; GRIN3A LBD mod: 37*; PAFAH2 FP inh: 4; PAFAH1B2 FP inh: 4; pPAFAH inh: 1; UCH37 inh: 3

What do the screens show for `CC(C)CN(C=Nc1sc2c(c1C#N)CCCCC2)CC(C)C`?
UCH37 inh: 4

How did O=C(CN1CCCCC1)Nc1ccc(S(=O)(=O)N2CCOCC2)cc1 do in these assays?
PAFAH1B3 FP inh: -8; GRIN3A LBD mod: 2; PAFAH2 FP inh: -3; PAFAH1B2 FP inh: 5; pPAFAH inh: 5; UCH37 inh: 0

How did NS(=O)(=O)c1ccc(NC(=O)/C=C/c2ccc(S(=O)(=O)NCc3ccco3)cc2)cc1 do in these assays?
PAFAH1B3 FP inh: -7; GRIN3A LBD mod: 38*; PAFAH2 FP inh: -13; PAFAH1B2 FP inh: -4; pPAFAH inh: -5; UCH37 inh: 4

How did CN1CCN(C(c2ccc(Br)cc2)c2cc(Cl)c3cccnc3c2O)CC1 (centres undefined) do in these assays?
PAFAH1B3 FP inh: 5; GRIN3A LBD mod: 34*; PAFAH2 FP inh: -2; PAFAH1B2 FP inh: 9; pPAFAH inh: 5

How did COc1ccc(/C=C\C(=O)NCC(=O)NN=Cc2ccc(O)cc2O)cc1 do in these assays?
UCH37 inh: 7

What do the screens show for `COCCNC(=O)/C(C#N)=C/c1cccs1`?
PAFAH1B3 FP inh: -1; GRIN3A LBD mod: 2; PAFAH2 FP inh: -2; PAFAH1B2 FP inh: 6; pPAFAH inh: 6; UCH37 inh: 11

Results for O=C(Nc1ccc(-c2nc3ccccc3s2)c(O)c1)C1=COCCO1 ?
PAFAH1B3 FP inh: -3; GRIN3A LBD mod: 36*; PAFAH2 FP inh: -22; PAFAH1B2 FP inh: -10; pPAFAH inh: -1; UCH37 inh: -7

What do the screens show for `CCOc1cc(/C=N/NS(=O)(=O)c2ccccc2)ccc1OS(=O)(=O)c1ccc(C)cc1`?
PAFAH1B3 FP inh: 1; GRIN3A LBD mod: 20*; PAFAH2 FP inh: 2; PAFAH1B2 FP inh: 11; pPAFAH inh: 3

How did NS(=O)(=O)c1ccc(Nc2nc(-c3ccc(F)cc3)cs2)cc1 do in these assays?
GRIN3A LBD mod: 25*; pPAFAH inh: 14; UCH37 inh: 4

How did COc1cc(OC)c(OC)cc1C=NN(C)c1ccccc1 do in these assays?
UCH37 inh: 1

How did COC(=O)[C@H](CCSC)NC(=O)Nc1cc(C)ccc1C do in these assays?
PAFAH1B3 FP inh: -1; GRIN3A LBD mod: 2; PAFAH2 FP inh: -1; PAFAH1B2 FP inh: 0; pPAFAH inh: -1; UCH37 inh: 4

What do the screens show for `CC1CCC(C(C)C)C(OC(=O)CSc2nnc(N)s2)C1` (centres undefined)?
PAFAH1B3 FP inh: 2; GRIN3A LBD mod: -3; PAFAH2 FP inh: 7; PAFAH1B2 FP inh: 27*; pPAFAH inh: -2; UCH37 inh: 2

How did CC(=NNS(=O)(=O)c1ccc(C)c([N+](=O)[O-])c1)c1cccs1 do in these assays?
UCH37 inh: 4

What do the screens show for `COc1cc(C=NNc2nc(-c3ccc(C)cc3)c(NC(C)=O)s2)ccc1O`?
UCH37 inh: -31

What do the screens show for `CN(Cc1ccccc1)C(=O)CSc1cc(=O)n(C)c2ccccc12`?
PAFAH1B3 FP inh: 3; GRIN3A LBD mod: -4; PAFAH2 FP inh: 7; PAFAH1B2 FP inh: -3; pPAFAH inh: 29*; UCH37 inh: -1

How did Cn1nc(-c2ccccc2)cc1NC(=O)Nc1ccc(C(C)(C)C)cc1 do in these assays?
PAFAH1B3 FP inh: 12; GRIN3A LBD mod: 17*; PAFAH2 FP inh: -3; PAFAH1B2 FP inh: -3; pPAFAH inh: 1; UCH37 inh: 3
